Results from PMC10975593 (ACS Omega, 2024).
Like-named read-outs stand apart in the source and are kept apart here.

Columns and labels:
[1] = tested on: BT-549; test: NCI 60-cell line screen; assay type: cell-based, human
[2] = tested on: MDA-MB-468; test: NCI 60-cell line screen; assay type: cell-based, human
[3] = tested on: MALME-3M; test: NCI 60-cell line screen; assay type: cell-based, human
[4] = tested on: COLO 205; test: NCI 60-cell line screen; assay type: cell-based, human
[5] = tested on: MDA-MB-435; test: NCI 60-cell line screen; assay type: cell-based, human
[6] = tested on: SNB-75; test: NCI 60-cell line screen; assay type: cell-based, human
Method in brief: (§1)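 Test compounds were submitted to the National Cancer Institute and run under NCI's standard 60-cell-line protocols. Read-outs were taken from percent-growth versus log-concentration curves.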

[7] = tested on: UACC-62; test: NCI 60-cell line screen; assay type: cell-based, human
Method in brief: as §1

[8] = tested on: IGROV1; test: NCI 60-cell line screen; assay type: cell-based, human
[9] = tested on: HL-60(TB); settings: leukemia
[10] = tested on: SF-295; test: NCI 60-cell line screen; assay type: cell-based, human
Method in brief: as §1

[11] = tested on: KM12; test: NCI 60-cell line screen; assay type: cell-based, human
[12] = tested on: MOLT-4; test: NCI 60-cell line screen; assay type: cell-based, human
[13] = tested on: HCC-2998; test: NCI 60-cell line screen; assay type: cell-based, human
[14] = tested on: OVCAR-3; test: NCI 60-cell line screen; assay type: cell-based, human
[15] = tested on: NCI-H460; test: NCI 60-cell line screen; assay type: cell-based, human
[16] = tested on: T-47D; test: NCI 60-cell line screen; assay type: cell-based, human
Method in brief: as §1

[17] = tested on: NCI-H226; test: NCI 60-cell line screen; assay type: cell-based, human
[18] = tested on: SF-268; test: NCI 60-cell line screen; assay type: cell-based, human
Method in brief: as §1

[19] = tested on: NCI/ADR-RES; test: NCI 60-cell line screen; assay type: cell-based, human
[20] = tested on: NCI-H522; test: NCI 60-cell line screen; assay type: cell-based, human
[21] = molecular target: PI3Kγ enzyme (Homo sapiens, UniProt P48736); test: Adapta universal kinase assay, anti-PI3Kγ activity; assay type: biochemical
Method in brief: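 Adapta ADP-detection TR-FRET immunoassay with test compound at 100 μM. The kinase reaction runs 60 min. It is then stopped by a detection solution of EDTA, europium-labelled anti-ADP antibody and Alexa Fluor 647-labelled ADP tracer. ADP formed displaces the tracer and lowers the TR-FRET signal. ADP formation is calculated from the emission ratio.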

[22] = tested on: A549/ATCC; test: NCI 60-cell line screen; assay type: cell-based, human
[23] = tested on: 786-0; test: NCI 60-cell line screen; assay type: cell-based, human
[24] = tested on: UACC-257; test: NCI 60-cell line screen; assay type: cell-based, human
Method in brief: as §1

[25] = tested on: SK-MEL-28; test: NCI 60-cell line screen; assay type: cell-based, human
Method in brief: as §1

PI3Kγ enzyme, sequence (P48736 whole entry): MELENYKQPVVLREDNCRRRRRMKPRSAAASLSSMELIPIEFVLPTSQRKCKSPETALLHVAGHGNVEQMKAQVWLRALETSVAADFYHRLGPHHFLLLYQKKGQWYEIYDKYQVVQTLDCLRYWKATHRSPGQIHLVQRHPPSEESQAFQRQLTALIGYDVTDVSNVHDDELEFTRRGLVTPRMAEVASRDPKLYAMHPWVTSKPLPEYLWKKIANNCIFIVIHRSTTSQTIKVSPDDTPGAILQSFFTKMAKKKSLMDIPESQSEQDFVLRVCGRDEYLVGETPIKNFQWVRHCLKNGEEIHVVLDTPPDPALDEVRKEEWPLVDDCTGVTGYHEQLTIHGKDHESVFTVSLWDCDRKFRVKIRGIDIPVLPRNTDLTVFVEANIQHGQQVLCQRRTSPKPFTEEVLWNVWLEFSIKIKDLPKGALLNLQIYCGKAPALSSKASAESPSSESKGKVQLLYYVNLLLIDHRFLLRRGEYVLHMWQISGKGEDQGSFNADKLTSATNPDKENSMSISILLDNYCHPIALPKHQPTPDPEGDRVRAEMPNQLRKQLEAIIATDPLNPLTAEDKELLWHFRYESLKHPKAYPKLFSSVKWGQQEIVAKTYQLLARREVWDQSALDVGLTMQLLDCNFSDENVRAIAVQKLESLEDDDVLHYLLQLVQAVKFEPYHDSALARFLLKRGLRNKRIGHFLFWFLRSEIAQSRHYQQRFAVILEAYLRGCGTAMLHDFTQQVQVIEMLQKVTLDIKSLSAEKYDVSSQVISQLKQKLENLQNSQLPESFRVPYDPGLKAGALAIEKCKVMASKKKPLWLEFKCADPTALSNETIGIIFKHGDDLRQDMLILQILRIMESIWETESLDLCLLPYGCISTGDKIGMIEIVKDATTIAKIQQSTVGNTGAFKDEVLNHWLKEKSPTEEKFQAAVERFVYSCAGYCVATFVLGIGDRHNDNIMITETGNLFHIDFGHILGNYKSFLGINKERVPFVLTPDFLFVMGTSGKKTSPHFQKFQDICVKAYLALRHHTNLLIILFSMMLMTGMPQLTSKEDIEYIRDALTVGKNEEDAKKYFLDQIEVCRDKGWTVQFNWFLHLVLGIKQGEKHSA

## O=C(CN1CCN(CC(=O)Nc2nc3ccccc3s2)CC1)Nc1ccc([N+](=O)[O-])cc1 [OMS14, N-(benzo[d]thiazol-2-yl)-2-(4-(2-((4-nitrophenyl)amino)-2-oxoethyl)piperazin-1-yl)acetamide]
[1]; BT-549, breast cancer
  TGI: 9.8 µM
[1]; Homo sapiens, BT-549
  GI50: 3 µM
  IC50: 7.8 µM
[1]; Homo sapiens, BT-549, read-out: LC50
  CC50: 36.3 µM
[2]; Homo sapiens, MDA-MB-468
  GI50: 1.5 µM
  IC50: 3.2 µM
[2]; Homo sapiens, MDA-MB-468, read-out: LC50
  CC50: 7.1 µM
[2]; MDA-MB-468, breast cancer
  TGI: 3.2 µM
[3]; Homo sapiens, Malme-3M
  GI50: 3 µM
  IC50: 6.6 µM
[3]; Homo sapiens, Malme-3M, read-out: LC50
  CC50: 35.5 µM
[3]; MALME-3M, melanoma
  TGI: 9.3 µM
[4]; COLO 205, colon cancer
  TGI: 2.2 µM
[4]; Homo sapiens, COLO 205
  GI50: 1 µM
  IC50: 1.7 µM
[4]; Homo sapiens, COLO 205, read-out: LC50
  CC50: 5 µM
[5]; Homo sapiens, MDA-MB-435
  GI50: 1.8 µM
  IC50: 3 µM
[5]; Homo sapiens, MDA-MB-435, read-out: LC50
  CC50: 15.1 µM
[5]; MDA-MB-435, melanoma
  TGI: 4.6 µM
[6]; Homo sapiens, SNB-75
  GI50: 2 µM
  IC50: 6.6 µM
[6]; Homo sapiens, SNB-75, read-out: LC50
  CC50: 24 µM
[6]; SNB-75, CNS cancer
  TGI: 6.0 µM
[7]; Homo sapiens, UACC-62
  GI50: 1.7 µM
  IC50: 3.1 µM
[7]; Homo sapiens, UACC-62, read-out: LC50
  CC50: 6.9 µM
[7]; UACC-62, melanoma
  TGI: 3.5 µM
[8]; Homo sapiens, IGROV-1
  GI50: 1.9 µM
  IC50: 3.3 µM
[8]; Homo sapiens, IGROV-1, read-out: LC50
  CC50: 47.9 µM
[8]; IGROV1, ovarian cancer
  TGI: 4.6 µM
[9]
  TGI: 7.6 µM
[10]; Homo sapiens, SF-295
  GI50: 2.2 µM
  IC50: 3.7 µM
[10]; Homo sapiens, SF-295, read-out: LC50
  CC50: 28.8 µM
[10]; SF-295, CNS cancer
  TGI: 7.1 µM
[11]; Homo sapiens, KM12
  GI50: 2.9 µM
  IC50: 4.5 µM
[11]; Homo sapiens, KM12, read-out: LC50
  CC50: 74.1 µM
[11]; KM12, colon cancer
  TGI: 13.5 µM
[12]; Homo sapiens, MOLT-4
  GI50: 1.1 µM
  IC50: 2.5 µM
[12]; Homo sapiens, MOLT-4, read-out: LC50
  CC50: > 100 µM
[12]; MOLT-4, leukemia
  TGI: 9.5 µM
[13]; HCC-2998, colon cancer
  TGI: 3.9 µM
[13]; Homo sapiens, HCC 2998
  GI50: 1.7 µM
  IC50: 3.1 µM
[13]; Homo sapiens, HCC 2998, read-out: LC50
  CC50: 8.9 µM
[14]; Homo sapiens, OVCAR-3
  GI50: 2.3 µM
  IC50: 4.3 µM
[14]; Homo sapiens, OVCAR-3, read-out: LC50
  CC50: > 100 µM
[14]; OVCAR-3, ovarian cancer
  TGI: 6.6 µM
[15]; Homo sapiens, NCI-H460
  GI50: 1.3 µM
  IC50: 1.8 µM
[15]; Homo sapiens, NCI-H460, read-out: LC50
  CC50: 21.9 µM
[15]; NCI-H460, non-small cell lung cancer
  TGI: 4.1 µM
[16]; Homo sapiens, T47D
  GI50: 2.2 µM
  IC50: 5.6 µM
[16]; Homo sapiens, T47D, read-out: LC50
  CC50: > 100 µM
[16]; T-47D, breast cancer
  TGI: 5.8 µM
[17]; Homo sapiens, NCI-H226
  GI50: 1.4 µM
  IC50: 3.5 µM
[17]; Homo sapiens, NCI-H226, read-out: LC50
  CC50: > 100 µM
[17]; NCI-H226, non-small cell lung cancer
  TGI: 4.2 µM
[18]; Homo sapiens, SF-268
  GI50: 2.2 µM
  IC50: 4.6 µM
[18]; Homo sapiens, SF-268, read-out: LC50
  CC50: 43.7 µM
[18]; SF-268, CNS cancer
  TGI: 7.1 µM
[19]; Homo sapiens
  GI50: 1.3 µM
  IC50: 2.4 µM
[19]; Homo sapiens, read-out: LC50
  CC50: 7.8 µM
[19]; ovarian cancer
  TGI: 3.2 µM
[20]; Homo sapiens, NCI-H522
  GI50: 1.5 µM
  IC50: 3 µM
[20]; Homo sapiens, NCI-H522, read-out: LC50
  CC50: 6.5 µM
[20]; NCI-H522, non-small cell lung cancer
  TGI: 3.2 µM
[21]; read-out: % of inhibition (mean) against PI3Kγ enzyme
  inhibition at 100 µM: 19%
[21]; read-out: % of inhibition against PI3Kγ enzyme, point 1
  inhibition at 100 µM: 15%
[21]; read-out: % of inhibition against PI3Kγ enzyme, point 2
  inhibition at 100 µM: 24%
[22]; A549/ATCC, non-small cell lung cancer
  TGI: 4.6 µM
[22]; Homo sapiens, A549
  GI50: 1.9 µM
  IC50: 3.2 µM
[22]; Homo sapiens, A549, read-out: LC50
  CC50: > 100 µM
[23]; 786-0, renal cancer
  TGI: 11.5 µM
[23]; Homo sapiens, 786-0
  GI50: 2.1 µM
  IC50: 3.3 µM
[23]; Homo sapiens, 786-0, read-out: LC50
  CC50: 43.7 µM
[24]; Homo sapiens, UACC-257
  GI50: 2.1 µM
  IC50: 4.2 µM
[24]; Homo sapiens, UACC-257, read-out: LC50
  CC50: 11.7 µM
[24]; UACC-257, melanoma
  TGI: 4.7 µM
[25]; Homo sapiens, SK-MEL-28
  GI50: 2.1 µM
  IC50: 4 µM
[25]; Homo sapiens, SK-MEL-28, read-out: LC50
  CC50: 23.4 µM
[25]; SK-MEL-28, melanoma
  TGI: 6.2 µM
